Data as given in PubChem BioAssay.
Unmarked numbers belong to inactive results. Records with an inconclusive call do not appear. Active and inactive are the calls of the source.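 Rule for the calls, unless noted: active = viability increase at or above a cutoff of the median across tested compounds plus 3 SD (cut at about 8.5% in these data, passing the limit was not always enough); inconclusive = some gains above the cutoff, reason not given; inactive = the rest.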

How the values were obtained:
[1] = S. cerevisiae growth inhibition in permissive medium (OD615), pilot counter-assay for S. cerevisiae lifespan shortening project, permissive growth control (AID 705;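 active = growth inhibition above 25% in both replicates, a cutoff set 3 SD above the mean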); settings: OD615, 24 h, at 10 µM, active compounds read high
Method in brief: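 System: Engineered DeaD yeast | Buffer or medium: SC raffinose/galactose permissive medium | Incubation: Cells pre-grown 4 h, then 24 h compound exposure, 30 °C humidified | Measured by: Absorbance (optical density) at 615 nm | Read-out: Reduction in yeast growth (OD615)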

[2] = S. cerevisiae growth inhibition in restrictive medium, OD615, pilot screen, restrictive growth control, yeast lifespan reduction project (AID 706;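 active = growth inhibition above a set limit, 3 SD over mean compound inhibition, in both replicates, cut at about 43% in these data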;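 note: modified DeaD lifespan yeast strain shifted to restrictive glucose medium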); settings: OD615, 48 h, at 10 µM, active compounds read high
Method in brief: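 Material: modified S. cerevisiae; Medium: glucose-based CSMM-D restrictive medium; Compound dosing: one concentration, 10 µM final, 0.25% DMSO; Incubation: 48 h compound exposure at 30 °C; Measured by: OD615.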

[3] = doxorubicin toxicity protection in MRP-1 cells – H69AR cells, CellTiter-Glo, duplicate, MRP-1 activator project, pilot screen (AID 807); settings: H69AR viability with doxorubicin, CellTiter-Glo luminescence; at 10 µM; active compounds read high;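 note: compound pretreatment 18-22 h then 72 h combined with doxorubicin; 0% = doxorubicin alone and 100% = vehicle without doxorubicin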
[4] = viability of HCT116 without oncogenic beta-catenin – human colon tumor cells, pilot screen (AID 823;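 active = cell viability at or below a set limit in both duplicate runs, the limit being the all-compound median minus 4 SD, cut at about 23% in these data, passing the limit was not always enough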;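 note: 0% = wells killed by 20 µM Hyamine and 100% = untreated DMSO cell wells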); settings: HCT116 beta-catenin knockout viability, CellTiter-Glo, 60 h; at 10 µM; active compounds read low
[5] = RAM pathway blockade in budding yeast – dse1pr::URA3 reporter, 5-FOA selection, pilot screen (AID 869;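 active = inhibition over a set limit, the all-compound mean plus 3 SD, in both replicate runs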;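 note: 0% = DMSO wells with no growth and 100% = 10 µM 1-NA-PP1 with full growth; RAM network block rescues cells from 5-FOA so hits raise OD615 growth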); settings: S. cerevisiae dse1pr::URA3 5-FOA growth, OD615, 2 d; at 10 µM; active compounds read high; strain carries analog-sensitive mutant Cbk1 kinase
[6] = RAM signaling pathway blockade in yeast – S. cerevisiae, Pdr1DBD-CYC8 efflux-inhibited sensitized strain, primary screen (AID 1298;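 active = RAM network inhibition above 8.4% in each of two replicates, 3 SD over the compound average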;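 note: 0% = DMSO untreated cells without growth and 100% = 10 µM 1-NA-PP1 full growth; higher means more yeast growth rescued from 5-FOA killing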); settings: S. cerevisiae cbk1-as DSE1-URA3 strain, 5-FOA growth OD615, 2 d; at 50 µM; active compounds read high
[7] = viability of PTEN-null HCT116 cells – cell-based, HCT116 clonal line, CellTiter-Glo, pilot screen (AID 824;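 active = viability at or below 27.92% in each of two runs, the all-compound median minus 4 SD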;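 note: 0% = 20 µM Hyamine control and 100% = vehicle cell control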); settings: HCT116 PTEN-deleted viability, 60 h, at 10 µM, active compounds read low

Structure (SMILES)	growth inhibition [1] [%]	growth inhibition [2]	viability increase [3] [%]	viability [4] [%]	inhibition [5] [%]	RAM network inhibition [6]	viability [7] [%]
COc1ccccc1NC1=NCC(=O)N1Cc1ccccc1	-30.4	-3.24%	-0.5	93.9	3.58	4.78%	–
Fc1ccc(Br)cc1C1C=C(c2cccnc2)Nc2ncnn21 (stereo not given)	6.35	46.9% (active)	-4.62	44.5	3.21	21.7% (active)	–
COc1cc(C2=Nc3c(c(C)nn3-c3ccccc3)P(=O)(N3CCOCC3)O2)cc(OC)c1OC (stereo not given)	12.4	0.78%	-2.26	92	0.485	2.86%	–
Nn1c(SC/C=C/c2ccccc2)nnc1-c1ccccn1	-5.81	-10%	-0.88	103	-0.5	-2.02%	95.1
c1cnn(-c2nc(N3CCOCC3)nc(N3CCOCC3)n2)c1	0.06	7.23%	-5.18	67.1	1.96	-2.04%	72.9
C=CCNC(=O)c1ccc2c(c1)nnn2C	-16	-12.7%	-0.65	103	2.63	4.93%	–
O=c1[nH]c2ccc(S(=O)(=O)N3CCN(c4ccccc4F)CC3)cc2s1	-19.3	-7.76%	-4.17	93.3	0.75	4.21%	–
O=C(Nc1ccc(Cl)cc1)c1ccncc1	-11.5	-3.32%	0.18	106	1.14	6.15%	–
O=c1[nH]c2ccc(S(=O)(=O)NCc3ccccn3)cc2s1	-13.7	2.04%	-1.44	95.8	1.35	6.28%	–
CCOC(=O)C1CCN(C(=O)c2ccc(NC(=O)C3CCCO3)cc2)CC1 (stereo not given)	-14.9	-7.09%	-2.64	88.8	1.09	3.28%	–
CC1CCCN(c2nc3c(c(=O)n(C)c(=O)n3C)n2Cc2ccccc2)C1 (stereo not given)	-0.33	-3.24%	-2.17	85.9	1.67	1.56%	–
CCC(=O)c1cn(CC(=O)NCC2CCCO2)c2ccccc12 (stereo not given)	0.725	12.5%	-3.8	96.7	2.02	1.98%	–
O=C(CSc1oc(-c2ccc(F)cc2)nc1S(=O)(=O)c1ccccc1)NCC1CCCO1 (stereo not given)	-15.8	4.17%	-5.58	90.8	2.46	6.86%	–
COc1cc(C2C(C(=O)c3ccco3)=C(O)C(=O)N2CCc2ccccc2)ccc1O (stereo not given)	-1.96	-3.74%	-3.47	95.8	0.735	-0.31%	–
COc1ccc(C(=O)OCCN2C(=O)c3ccccc3C2=O)cc1OC	6.76	3.49%	-1.79	117	0.34	0.93%	–
COc1ccc(NC(=O)C(c2ccc(OC)cc2)N(C)C(=O)c2cnccn2)cc1 (stereo not given)	9.44	2.07%	-2.29	101	2.52	1.4%	–
CCCSc1nc(N)c2c3c(sc2n1)CN(C)CC3	-25	-3.27%	-2.7	80.9	1.02	6.8%	–
CCCCC(NC(C)=O)c1nc2ccccc2n1CCCC (stereo not given)	-16.8	-12.2%	-4.34	86.6	1.69	4.56%	–
